For 4 compounds, inhibition and IC50 results are on record in ChEMBL document CHEMBL3046220, “Bioactive saponin from tea seed pomace with inhibitory effects against Rhizoctonia solani” (J Agric Food Chem, 2010).

Bounds are passed on as bounds.

Experiment [1] deals with Rhizoctonia solani. Briefly: Antifungal activity against Rhizoctonia solani AG-4 assessed as inhibition of colony size at 10 ppm at 27 degC measured after 48 hr. The settings on record: AG-4, 48 h. It counts as functional. A digest of the protocol:
(§1)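 R. solani AG-4 RST-04 was kept on PDA slants. Samples were dissolved in distilled water, with distilled water as the control. Growth was on PDA plates at 27 °C for 48 h. Colony size was measured as mean ± SE (n = 8). Inhibition % = [(control colony size − treatment colony size)/control colony size] × 100. Groups were compared by Duncan's multiple-range test (p = 0.05).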

The test system of experiment [2] is Rhizoctonia solani. Briefly: Antifungal activity against Rhizoctonia solani AG-4 assessed as inhibition of colony size at 30 ppm at 27 degC measured after 48 hr. It is filed as functional. The settings on record: AG-4, 48 h. A digest of the protocol: as §1
Experiment [3] concerns Rhizoctonia solani. Briefly: Antifungal activity against Rhizoctonia solani AG-4 assessed as inhibition of colony size at 60 ppm at 27 degC measured after 48 hr. It is filed as functional. The settings on record: AG-4, 48 h. A digest of the protocol: as §1
Experiment [4] relates to Rhizoctonia solani. Briefly: Antifungal activity against Rhizoctonia solani AG-4 assessed as inhibition of colony size at 100 ppm at 27 degC measured after 48 hr. It is filed as functional. The settings on record: AG-4, 48 h. A digest of the protocol:
as §1

For experiment [5], the system named is Rhizoctonia solani. Briefly: Antifungal activity against Rhizoctonia solani AG-4 assessed as inhibition of mycelial growth at 27 degC measured after 48 hr. It counts as functional, organism-based.
The subject of experiment [6] is Rhizoctonia solani. Briefly: Antifungal activity against Rhizoctonia solani AG-4 assessed as inhibition of colony size at 25 ppm at 27 degC measured after 48 hr. It counts as functional. The conditions noted are these: AG-4, 48 h. In short, it runs like this: (§2)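 R. solani AG-4 RST-04 was grown on potato dextrose agar plates at 27 °C for 48 h, with the reference fungicide tested across 0.25-250 ppm. Samples were dissolved in distilled water, and plates given distilled water alone served as control. Colony size was read as the mean of n = 8. Inhibition (%) = [(control colony size − treated colony size)/control colony size] × 100.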

Experiment [7] deals with Rhizoctonia solani. Briefly: Antifungal activity against Rhizoctonia solani AG-4 assessed as inhibition of colony size at 250 ppm at 27 degC measured after 48 hr. It counts as functional. The settings on record: AG-4, 48 h. In short, it runs like this:
as §2

In experiment [8] the test system is Rhizoctonia solani. Briefly: Antifungal activity against Rhizoctonia solani AG-4 assessed as inhibition of colony size at 0.25 ppm at 27 degC measured after 48 hr. It counts as functional. The settings on record: AG-4, 48 h. In short, it runs like this: as §2
Experiment [9] relates to Rhizoctonia solani. Briefly: Antifungal activity against Rhizoctonia solani AG-4 assessed as inhibition of colony size at 2.5 ppm at 27 degC measured after 48 hr. It counts as functional. The conditions noted are these: AG-4, 48 h. In short, it runs like this: as §2
The test system of experiment [10] is Rhizoctonia solani. Briefly: Antifungal activity against Rhizoctonia solani AG-4 assessed as inhibition of colony size at 125 ppm at 27 degC measured after 48 hr. It is filed as functional. The settings on record: AG-4, 48 h. A digest of the protocol:
as §1

For the compound `C/C=C(/C)C(=O)O[C@H]1CC(C)(C)C[C@H]2C3=CC[C@@H]4[C@@]5(C)CC[C@H](O[C@@H]6O[C@H](C(=O)O)[C@@H](O)[C@H](O[C@@H]7OC[C@H](O)[C@H](O)[C@H]7O[C@@H]7O[C@H](CO)[C@@H](O)[C@H](O)[C@H]7O)[C@H]6O[C@@H]6O[C@H](CO)[C@H](O)[C@H](O)[C@H]6O)[C@@](C)(C=O)[C@@H]5CC[C@@]4(C)[C@]3(C)C[C@@H](O)[C@@]12CO` [CAMELLIASAPONIN B1], in the experiment on Rhizoctonia solani [1], the inhibition at 10 ppm was determined as 6.43%. For the same compound, the inhibition at 30 ppm in the experiment with Rhizoctonia solani [2] is 46.8%. Further, in the experiment with Rhizoctonia solani [3], the inhibition at 60 ppm turned out to be 56.5%. The inhibition at 100 ppm in the experiment on Rhizoctonia solani [4] was found to be 63.4%. In the experiment on Rhizoctonia solani [5], the IC50 was found to be 55.7 ppm.
Consider `O=C(Nc1ccccc1)N(Cc1ccc(Cl)cc1)C1CCCC1` [PENCYCURON], for which the inhibition at 25 ppm in the experiment with Rhizoctonia solani [6] stood at 83.9%. In the experiment on Rhizoctonia solani [7], the inhibition at 250 ppm stood at 81.9%. Also, in the experiment on Rhizoctonia solani [5], the IC50 was less than 0.25 ppm. Moreover, the inhibition at 0.25 ppm in the experiment on Rhizoctonia solani [8] amounted to 66.6%. The inhibition at 2.5 ppm in the experiment with Rhizoctonia solani [9] is 73.6%.
`C[C@@H]1O[C@@H](OC[C@H]2O[C@@H](Oc3c(-c4ccc(O)cc4)oc4cc(O)cc(O)c4c3=O)[C@H](O[C@@H]3O[C@H](CO)[C@H](O)[C@H](O)[C@H]3O)[C@@H](O)[C@@H]2O)[C@H](O)[C@H](O)[C@H]1O` [CAMELLIASIDE A]: in the experiment with Rhizoctonia solani [10], the inhibition at 125 ppm was -14.7%. The IC50 in the experiment with Rhizoctonia solani [5] is more than 125 ppm.
Taken in the same sequence, the figures for `C[C@@H]1O[C@@H](OC[C@H]2O[C@@H](Oc3c(-c4ccc(O)cc4)oc4cc(O)cc(O)c4c3=O)[C@H](O[C@@H]3OC[C@@H](O)[C@H](O)[C@H]3O)[C@@H](O)[C@@H]2O)[C@H](O)[C@H](O)[C@H]1O` [CAMELLIASIDE B] were -14.5% and more than 125 ppm.
